# Compound activity (PubChem)
# GalR3 antagonist = antagonists of human GalR3. O60755. HEK293 GalR3-CNG cAMP membrane potential fluorescence; galR3 body fused to GalR1 C-terminus. inhibition, % at 3 µM. 0.44% of 360,000 active;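 active means inhibition above the screen-wide average plus 3 SD, cut at about 13% in these data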;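 further: forskolin and galanin both at EC90 stimulate the cells; cAMP rise reported by CNG channel membrane potential dye signal; 0% = forskolin plus galanin with DMSO and 100% = forskolin alone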
# CHO parental Ca = counter-screen for OX1R antagonists: effect in parental CHO cells. 0.63% of 330,000 active. inhibition, % at 5.6 µM. parental CHO-K1, ATP-induced calcium, Fluo-8 fluorescence;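 active means inhibition above that plate's mean sample inhibition plus 3 SD, cut at about 26% in these data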;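 further: 0% = ATP-challenged DMSO wells and 100% = DMSO wells without ATP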
#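 Assay system – parental CHO cells · Reagent – ATP stimulus · Detection – intracellular calcium via Fluo-8 no-wash fluorescent dye · Evaluation – percent inhibition of ATP-evoked calcium rise, normalized to controls · Controls – ATP wells versus no-ATP DMSO wells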
# OX1R antag-1 = human HCRTR1 antagonism; O43613; CHO/OX1R cells, Fluo-8 calcium fluorescence, orexin A; inhibition, % at 5 µM; 0.43% of 330,000 active; AID 434989;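 active means inhibition above its plate's threshold, mean inhibition of all tested compounds on the plate plus 3 SD, cut at about 37% in these data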;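 further: 0% = orexin A challenge wells and 100% = SB-334867-A antagonist wells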
# Target sequence (O43613 whole entry, looked up): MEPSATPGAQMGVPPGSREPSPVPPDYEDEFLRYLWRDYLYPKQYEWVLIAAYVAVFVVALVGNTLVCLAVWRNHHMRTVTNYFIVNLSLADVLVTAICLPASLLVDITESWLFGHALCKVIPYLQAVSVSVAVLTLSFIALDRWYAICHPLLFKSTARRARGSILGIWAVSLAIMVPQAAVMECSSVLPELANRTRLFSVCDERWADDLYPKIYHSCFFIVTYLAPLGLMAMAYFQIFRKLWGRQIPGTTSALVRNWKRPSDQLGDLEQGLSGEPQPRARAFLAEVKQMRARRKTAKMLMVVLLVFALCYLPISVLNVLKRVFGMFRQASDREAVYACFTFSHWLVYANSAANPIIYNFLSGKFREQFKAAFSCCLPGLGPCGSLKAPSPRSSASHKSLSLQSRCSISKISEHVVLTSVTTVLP
# GPR7 antagonist = antagonists of human GPR7 (neuropeptides B/W receptor 1); P48145; GPR7-expressing cells, fluorescence antagonist assay; inhibition, % at 4.4 µM; 1.1% of 290,000 active; in the data active means inhibition above about 16%, passing the limit was not always enough;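 further: cells stimulated with the agonist NPW; 0% = agonist with vehicle and 100% = vehicle without agonist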
# OX1R antag-2 = blocks the human orexin 1 receptor | OX1R-expressing cells, FRET antagonist read-out | AID 485270 | 1.8% of 330,000 active | inhibition, % at 6.6 µM | O43613; in the data active means inhibition mostly above about 38%, no sharp cut-off; inactive means mostly below about 40%;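 further: 0% = agonist challenge alone and 100% = reference antagonist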
# GalR3 conf = GalR3 (human) antagonism, confirmation | shares compounds with GalR3 antagonist | HEK293 GalR3 CNG cAMP biosensor, membrane potential fluorescence; galR3 fused to GalR1 carboxy tail; challenged with forskolin and galanin at EC90 | inhibition, % at 3 µM | 59% of 1,600 active;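 active means inhibition above the primary screen's cutoff, the mean inhibition of all screened compounds plus 3 SD, cut at about 13% in these data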;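 further: 0% = forskolin plus galanin and 100% = forskolin alone with DMSO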
# HEK-CNG parental = parental cell agonism counter-screen for GalR3 antagonists | shares compounds with GalR3 antagonist | HEK293-CNG parental cells, cAMP membrane potential fluorescence; normalised: DMSO wells 0%, forskolin wells 100% | activation, % at 3 µM | 10% of 1,600 active; in the data active means activation above about 1.3%
# * hit, by the source's call; · = not tested or not shown. Sampled rows, rich in hits. Any-hit rate of the full collection: about 3.1%.
SMILES,GalR3 antagonist,CHO parental Ca,OX1R antag-1,GPR7 antagonist,OX1R antag-2,GalR3 conf,HEK-CNG parental
Cc1cccc(NC(=O)CN(C)S(=O)(=O)c2ccc(-c3ccc(=O)[nH]n3)s2)c1C,80*,-23,-25,-8,12,12,0
CCn1cc(C(=O)N2CCN(c3cccc(C)c3C)CC2)c(=O)c2ccc(C)nc21,-1,-23,-31,-14,8,·,·
Fc1ccc(/C=N/NC(=S)Nc2cccnc2)cc1,21*,-5,-12,-7,18,4,0
CCOC(=O)C(=CNc1ccc(S(N)(=O)=O)cc1)C(=O)OCC,13*,-4,-19,-13,2,29*,1
COC(=O)c1cc2c(c3c4cc(OC)ccc4n(S(=O)(=O)c4ccc(OC)cc4)c13)C(=O)N(Cc1ccccc1OC)C2,-7,·,·,·,·,·,·
Oc1ccc(-c2n[nH]c(C(F)(F)F)c2-c2ccccc2)c(O)c1,47*,57*,15,1,21,89*,-2
C=CC[C@@H](Cc1ccc(F)cc1)C(=O)OC[C@H]1CCCN1C(=O)[C@H](CC=C)CC(=O)NCCO,14*,-11,-12,·,6,4,0
COc1ccccc1C(=O)Nc1ccc(C2=NNC(=O)CC2C)cc1 (stereo unspecified),73*,-11,-31,-1,21,73*,0
O=C(c1ccccc1)N(Cc1ccccc1)Cc1ccccc1,-9,-18,-28,-4,8,·,·
CC1(C(=O)NCC2CC2)Cc2c(-c3ccc4c(c3)OCO4)ccnc2O1 (stereo unspecified),-11,·,·,·,·,·,·
O=C1COc2ccc(C(=O)COC(=O)c3cc(S(=O)(=O)N4CCOCC4)ccc3F)cc2N1,55*,-1,-24,-2,11,34*,0
C#CCN1C[C@@]2(O)CC[C@@H](O)[C@@H](OC)[C@@H]2[C@@]1(C)[C@H](O)CC=C(C)C,-8,·,·,·,·,·,·
COc1ccc(-c2c(-c3ccccc3OC)oc3ccccc23)cc1F,·,-24,-16,·,3,2,-1
COc1ccc(/C=N/NC(=O)C(Cc2c[nH]c3ccccc23)NC(=O)OCC(C)C)cc1[N+](=O)[O-] (stereo unspecified),15*,-12,-1,-15,17,26*,0
COc1ccc(N=C2SCC(c3ccc(C)cc3)=NN2CCO)cc1,-3,-5,-6,17,15,·,·
Cc1nc(Cl)sc1C(=O)Nc1ccccc1,-10,-2,1,1,17,·,·
O=C(Oc1cccc(Nc2ncnc3ccccc23)c1)c1cccnc1,-6,6,4,9,39,·,·
COc1ccc(-c2cc(-c3n[nH]c(=S)n3-c3cccc4ccccc34)[nH]n2)cc1,52*,-19,-36,-17,6,49*,0
O=C(Nc1ccc(Cl)cc1)c1ccc(CN2CCc3ccccc3C2)cc1,108*,-9,-29,9,3,102*,0
Cc1ccccc1-n1nnnc1SCC(C)C,0,-13,-24,-16,17,·,·
CCc1nccn1C(=O)c1cnn2c(C(F)F)cc(-c3ccc(C)cc3)nc12,-3,-13,-1,-11,47,·,·
CCN(CC)S(=O)(=O)c1cccc(C(=O)NC2=NCCS2)c1,-10,-10,-15,-14,2,·,·
CCCCCC(=O)Nc1ccc(C(=O)COC(=O)c2ccccn2)cc1,1,-21,-13,·,18,·,·
Cc1nc(NCC2CC2)c2nnn(Cc3ccccc3)c2n1,18*,-6,-18,-7,10,-2,0
CC1=CC(C)(C)n2c(O)c(N=NC(N)=S)c3c(C)ccc1c32,14*,-1,2,-5,7,8,-2
SMILES,GalR3 antagonist,CHO parental Ca,OX1R antag-1,GPR7 antagonist,OX1R antag-2,GalR3 conf,HEK-CNG parental
CC1(C)CC(=O)/C(=C(\O)CCCN2C(=O)c3ccccc3C2=O)C(=NCC(=O)O)C1,15*,2,9,-11,9,1,0
Cc1c(NS(=O)(=O)c2cc(C(=O)NCc3ccco3)cc(Cl)c2Cl)c(=O)n(-c2ccccc2)n1C,-4,-28,4,·,18,·,·
CCc1ccccc1N(C(=O)c1ccco1)C(C(=O)NC1CCCC1)c1cccnc1 (stereo unspecified),3,-25,-23,-15,14,·,·
COc1ccc(Cl)cc1NC(=O)CN(C)C(=O)CCNC(=O)c1ccccc1OC,-1,-21,0,·,24,·,·
CCO[C@@H]1OC(C(=O)NCc2ccccc2)=C[C@H](C2CC2)[C@H]1CCCO,·,-25,-20,4,11,9,0
COc1ccc(C2CC(c3ccc4ccccc4c3)=NN2C(=O)CNC2CCCCC2)cc1 (stereo unspecified),-7,12,5,18,2,·,·
COc1ccc(C2CC(c3ccc4ccccc4c3)=NN2C(=O)CN2CCC(C(N)=O)CC2)cc1 (stereo unspecified),14*,-24,-24,1,16,-2,3.0*
CCCCCCCCCCn1c2c(c(=N)c3c1CCC3)CCC2,28*,39,48*,77*,20,39*,24*
Cc1ccc(/C(N)=N/OC(=O)CCC2CCCC2)cc1,13*,1,7,0,5,-2,0
CS(=O)(=O)Nc1cccc(C2=NN(C(=O)c3cccc([N+](=O)[O-])c3)C(c3cccs3)C2)c1 (stereo unspecified),-6,-1,-18,15,-1,·,·
CC(=O)c1ccc(OCCCC(=O)Nc2ccc(Cl)c(S(=O)(=O)N3CCOCC3)c2)cc1,87*,·,·,·,·,93*,-1
COCCN1C[C@@H](CO)O[C@@H](n2cnc3c(NC4CC4)ncnc32)C1,-6,·,·,·,·,·,·
COc1ccc(-c2coc3c(C(=O)NCc4ccc(OC)c(OC)c4)cccc23)c(C)c1,89*,·,·,·,·,104*,0
CCc1cccc(C)c1NC(=O)Cc1ccsc1,-9,-21,-2,-9,19,·,·
O=C(c1cccnc1Cl)N1CCOCC1,13*,-8,-12,-23,19,2,0
O=C(COc1ccc2c(c1)oc(=O)c1ccccc12)NC(Cc1ccc(Cl)cc1)C(=O)O (stereo unspecified),26*,0,13,-9,10,4,0
CCNC(=O)c1ccc(NC(=O)CC2SC(N3CCCCC3)=NC2=O)cc1 (stereo unspecified),16*,-10,-25,·,5,6,0
